Consider 9 molecules from ChEMBL document CHEMBL1123052, “Structure-activity relationships for prazosin and WB 4101 analogues as alpha 1-adrenoreceptor antagonists” (J Med Chem, 1985).

Assay [1] can be described thus: Selectivity as the ratio of pA2 value against alpha 1 receptor to that of alpha-2 receptor. In short, it runs like this:
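Ratio computed as the antilog of the α1 pA2 minus the α2 pA2. The α1 pA2 came from rat epididymal vas deferens against norepinephrine, and the α2 pA2 from field-stimulated prostatic vas deferens against clonidine.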

Assay [2] addresses T1, Adrenergic receptor alpha-1 (Rattus norvegicus, UniProt P15823+P23944+P43140).
T1 sequence (P15823 whole entry): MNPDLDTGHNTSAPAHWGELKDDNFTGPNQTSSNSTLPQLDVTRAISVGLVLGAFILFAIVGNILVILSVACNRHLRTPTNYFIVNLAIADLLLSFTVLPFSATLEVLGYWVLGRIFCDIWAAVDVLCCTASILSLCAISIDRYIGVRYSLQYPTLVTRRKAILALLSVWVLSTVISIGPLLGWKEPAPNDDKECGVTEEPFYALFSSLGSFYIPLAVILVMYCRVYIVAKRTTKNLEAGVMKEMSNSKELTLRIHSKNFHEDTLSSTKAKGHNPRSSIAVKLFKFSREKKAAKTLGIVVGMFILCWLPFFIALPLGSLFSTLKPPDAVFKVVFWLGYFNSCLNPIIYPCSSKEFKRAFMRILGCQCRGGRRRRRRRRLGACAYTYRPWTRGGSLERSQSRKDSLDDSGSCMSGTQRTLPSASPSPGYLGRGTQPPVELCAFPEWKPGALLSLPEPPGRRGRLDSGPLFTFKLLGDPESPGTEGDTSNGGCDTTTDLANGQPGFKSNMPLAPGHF
T1 sequence (P23944 whole entry): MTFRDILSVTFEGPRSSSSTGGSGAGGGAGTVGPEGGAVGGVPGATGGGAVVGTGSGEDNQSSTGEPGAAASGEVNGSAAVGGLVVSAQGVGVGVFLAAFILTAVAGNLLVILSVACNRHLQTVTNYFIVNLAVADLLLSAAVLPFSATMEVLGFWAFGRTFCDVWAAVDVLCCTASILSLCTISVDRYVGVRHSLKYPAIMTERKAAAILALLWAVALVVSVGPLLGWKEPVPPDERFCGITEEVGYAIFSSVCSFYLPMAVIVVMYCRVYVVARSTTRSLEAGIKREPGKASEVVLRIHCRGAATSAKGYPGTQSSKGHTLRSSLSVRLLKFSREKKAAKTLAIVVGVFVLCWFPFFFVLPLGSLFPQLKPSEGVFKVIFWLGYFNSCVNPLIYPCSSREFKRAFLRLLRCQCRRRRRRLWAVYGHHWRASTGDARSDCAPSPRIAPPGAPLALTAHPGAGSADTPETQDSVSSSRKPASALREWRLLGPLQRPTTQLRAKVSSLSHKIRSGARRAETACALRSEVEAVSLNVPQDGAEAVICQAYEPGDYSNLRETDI
T1 sequence (P43140 whole entry): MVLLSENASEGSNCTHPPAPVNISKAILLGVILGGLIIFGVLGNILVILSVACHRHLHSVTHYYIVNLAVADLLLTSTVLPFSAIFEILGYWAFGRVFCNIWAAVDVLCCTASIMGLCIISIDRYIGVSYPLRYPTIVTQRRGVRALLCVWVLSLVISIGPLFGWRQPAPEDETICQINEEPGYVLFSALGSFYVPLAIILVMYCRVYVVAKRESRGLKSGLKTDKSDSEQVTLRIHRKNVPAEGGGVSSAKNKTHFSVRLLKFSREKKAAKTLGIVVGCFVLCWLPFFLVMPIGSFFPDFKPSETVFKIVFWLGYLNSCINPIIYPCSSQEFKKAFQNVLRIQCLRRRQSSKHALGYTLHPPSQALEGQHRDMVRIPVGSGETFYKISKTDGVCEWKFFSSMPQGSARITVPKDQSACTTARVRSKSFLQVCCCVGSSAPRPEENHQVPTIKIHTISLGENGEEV
Kind of assay: Alpha-1-Adrenoceptor blocking activity as antagonism of (-)-norepinephrine induced contractions of epididymal vas deferens. The class given is functional, tissue-based.

Assay [3] is filed under the species Rattus norvegicus. In words: (§1) Alpha-2-adrenoceptor blocking activity was determined by antagonism of clonidine induced depression of the twitch responses of the field stimulated prostatic portion of the vas deferens and the potency was expressed as pA2. The class given is functional. Conditions: read-out: pA2 (converted).
For assay [4], the target named is T1, Adrenergic receptor alpha-1. Kind of assay: Alpha-1 adrenergic receptor blocking activity was assessed by antagonism of (-)-norepinephrine induced contractions of the epididymal portion of the vas deferens and the potency was expressed as pA2. The assay is classed as functional, tissue-based. An outline of the steps:
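Male albino rat (175–200 g) epididymal vas deferens, 14 mm, in Krebs at 37 °C gassed 95% O2–5% CO2, 0.4 g load, with propranolol 1 μM, cocaine 10 μM, deoxycorticosterone acetate 40 μM. ≥1 h equilibration. Cumulative norepinephrine curves: second as control, third after 30 min antagonist. Time-matched untreated tissues. Schild pA2 from EC50 dose ratios, three antagonist concentrations, n≥5 each.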

Assay [5] deals with T2, Adrenergic receptor alpha-2 (Rattus norvegicus, UniProt P22086+P19328+P22909).
T2 sequence (P22086 whole entry): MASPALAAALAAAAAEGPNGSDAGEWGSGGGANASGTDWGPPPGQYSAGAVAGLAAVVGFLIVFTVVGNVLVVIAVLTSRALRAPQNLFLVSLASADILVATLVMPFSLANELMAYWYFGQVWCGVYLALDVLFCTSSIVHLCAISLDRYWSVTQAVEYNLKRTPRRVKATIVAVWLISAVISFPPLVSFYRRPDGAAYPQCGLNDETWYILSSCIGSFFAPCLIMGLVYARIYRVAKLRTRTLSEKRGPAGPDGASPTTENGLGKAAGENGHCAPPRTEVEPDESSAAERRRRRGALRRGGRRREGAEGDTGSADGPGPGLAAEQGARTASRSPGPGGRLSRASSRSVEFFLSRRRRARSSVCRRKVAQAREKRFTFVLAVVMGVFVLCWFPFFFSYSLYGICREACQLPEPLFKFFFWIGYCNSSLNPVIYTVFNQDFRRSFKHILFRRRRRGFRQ
T2 sequence (P19328 whole entry): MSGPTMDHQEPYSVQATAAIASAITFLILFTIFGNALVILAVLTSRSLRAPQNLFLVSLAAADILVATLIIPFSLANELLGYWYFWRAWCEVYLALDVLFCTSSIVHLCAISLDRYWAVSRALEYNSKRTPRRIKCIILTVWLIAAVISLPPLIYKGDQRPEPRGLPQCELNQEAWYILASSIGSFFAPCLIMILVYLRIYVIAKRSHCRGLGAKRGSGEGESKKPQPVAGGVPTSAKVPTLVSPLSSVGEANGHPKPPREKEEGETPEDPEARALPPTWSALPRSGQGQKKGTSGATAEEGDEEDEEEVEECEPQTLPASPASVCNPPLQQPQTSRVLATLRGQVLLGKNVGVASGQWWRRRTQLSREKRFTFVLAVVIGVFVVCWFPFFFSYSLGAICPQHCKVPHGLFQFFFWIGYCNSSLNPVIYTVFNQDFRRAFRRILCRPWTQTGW
T2 sequence (P22909 whole entry): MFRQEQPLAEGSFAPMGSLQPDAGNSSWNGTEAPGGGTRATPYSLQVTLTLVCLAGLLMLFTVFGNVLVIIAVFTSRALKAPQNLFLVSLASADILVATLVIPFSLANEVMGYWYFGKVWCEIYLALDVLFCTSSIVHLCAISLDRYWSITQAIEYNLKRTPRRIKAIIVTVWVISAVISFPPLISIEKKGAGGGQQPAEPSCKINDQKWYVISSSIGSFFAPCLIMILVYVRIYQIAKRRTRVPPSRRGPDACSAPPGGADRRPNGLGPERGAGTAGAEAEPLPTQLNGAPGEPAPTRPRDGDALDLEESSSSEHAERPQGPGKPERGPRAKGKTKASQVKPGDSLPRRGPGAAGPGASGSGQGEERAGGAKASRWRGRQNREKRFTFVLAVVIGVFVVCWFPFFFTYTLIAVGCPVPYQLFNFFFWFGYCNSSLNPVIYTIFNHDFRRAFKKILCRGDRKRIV
The description is as §1. The assay is classed as functional, tissue-based. An outline of the steps: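 Field stimulation 0.1 Hz, 3-ms pulses, 10–35 V. Propranolol, cocaine and deoxycorticosterone present. After 1 h, one tissue was given antagonist for 30 min and the contralateral tissue served as control. Clonidine curves for 50% twitch inhibition gave dose ratios. Three concentrations (two if limited above 30 μM), n≥5; Schild or van Rossum pA2.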

Structures can show the parent of a compound that is named as a salt.

As for `COc1cccc(OC)c1OCCN1CCN(C(=O)c2ccco2)CC1.Cl`, the Selectivity ratio in assay [1] was 55. The same molecule had a pA2 in assay [2] of 6.45. In assay [3], the Kb is 19500 nM.
The like results for `COc1cc2nc(NCCNC(=O)c3ccco3)nc(N)c2cc1OC.Cl` were, in that order, 3890, 8.81 and 6030 nM.
As for `Cl.O=C(c1ccco1)N1CCN(CC2COc3ccccc3O2)CC1` (stereo unspecified), the Selectivity ratio in assay [1] was determined as 0.59. Further, the pA2 in assay [4] stood at 6.05. In addition, the Kb in assay [3] was 525 nM.
For `COc1cc2nc(NCC3COc4ccccc4O3)nc(N)c2cc1OC.Cl` (stereo unspecified), the Selectivity ratio in assay [1] came to 11. The molecule further had a pA2 in assay [2] of 7.22. Also, the Kb in assay [3] was 676 nM.
For `COc1cc2nc(N(C)CCOc3c(OC)cccc3OC)nc(N)c2cc1OC.Cl`, the Selectivity ratio in assay [1] is 89. Moreover, the pA2 in assay [5] is listed as 5.91; in assay [2], 7.86.
Consider `COc1cc2nc(NCCOc3c(OC)cccc3OC)nc(N)c2cc1OC.Cl`, for which the Selectivity ratio in assay [1] was 87. In assay [2], this molecule showed a pA2 of 7.88. Further, the Kb in assay [3] was 1150 nM.
The like results for `COc1cc2nc(N(C)CCN(C)C(=O)c3ccco3)nc(N)c2cc1OC.Cl` were, in that order, 65, 7.18 and 4270 nM.
For the molecule `Cl.O=C(NCCNCC1COc2ccccc2O1)c1ccco1` (stereo unspecified), the Selectivity ratio in assay [1] worked out at 22. In addition, in assay [2], the pA2 turned out to be 7.19. For the same molecule, the Kb in assay [3] is 1410 nM.
Turning to `COc1cccc(OC)c1OCCNCC1COc2ccccc2O1` (stereo unspecified) [2- (2,6-DIMETHOXYPHENOXYETHYL)AMINOMETHYL-1,4-BENZODIOXANE HYDROCHLORIDE (WB 4101)], the Selectivity ratio in assay [1] is 347. Moreover, the Kb in assay [3] is 513 nM.

As usually defined, the pA2 is a measure of antagonist potency on a negative log scale.
